The source of these data is ChEMBL document CHEMBL1123752, “Hexahydro-1H-1-pyrindines from acid rearrangement of 9-alkylidene-5-(m-methoxyphenyl)-2-methylmorphans. A new structural type of narcotic antagonists” (J Med Chem, 1987).

One test addresses Mu-type opioid receptor (Rattus norvegicus, UniProt P33535). The test is described as follows: Compound administered subcutaneously was evaluated for inhibition constant measured as the displacement of [3H]DAGO from rat brain. Put shortly: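 Membranes from adult male Sprague-Dawley rat whole brain minus cerebellum, washed in 20 mM potassium phosphate pH 7.4, about 1 mg protein per tube. [³H]DAGO was added from a 2 nM solution. Nonspecific binding was defined with 10 μM naloxone (final). Incubation 45 min at 25 °C, then glass-fibre filtration and scintillation counting. Ki was derived by Cheng–Prusoff.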
Background: In a radioligand displacement assay an active substance lowers the binding of a labelled ligand.

In test [1] the test system is Mus musculus. The test is described as follows: Antinociceptive activity was determined by p-phenylquinone-writhing test in mice after subcutaneous administration. It is filed as functional. Conditions: sc. Put shortly: (§1)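 Mice were dosed subcutaneously. Antinociceptive […] is given in mg/kg with 95% confidence limits.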
A general note: An intraperitoneal irritant provokes the stretching counted in writhing tests.

In test [2] the test system is Mus musculus. In words: Antinociceptive activity was determined by tail flick test in mice after subcutaneous administration; IA means inactive at 1,10 or 30.0 mg/kg. In kind it is functional, organism-based. Also on record: dose 30 mg/kg. Put shortly:
as §1

The subject of test [3] is Mus musculus. In words: Antinociceptive activity was determined by hot plate test in mice after subcutaneous administration;IA means inactive at 1,10 or 30.0 mg/kg. In kind it is functional, organism-based. Also on record: dose 30 mg/kg. Put shortly: as §1
In general terms: Hot-plate and tail-flick tests time the reaction to a heat stimulus.

Test [4] relates to Mus musculus. In words: Compound administered subcutaneously was evaluated for Opioid antagonist activity versus morphine by tail flick antagonism test in mice. It is filed as functional. Put shortly:
(§2)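 Mouse tail-flick test run against morphine, with test agent given subcutaneously. Antagonist AD50 is given in mg/kg with 95% confidence limits.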

Test [5] deals with Mus musculus. In words: Compound administered subcutaneously was evaluated for antinociceptive activity determined by p-phenylquinone-writhing test in mice. In kind it is functional. The settings on record: sc. Put shortly:
as §1

Test [6] concerns Mus musculus. The test is described as follows: Compound administered subcutaneously was evaluated for Opioid antagonist activity versus morphine by tail flick antagonism test in mice 95% confidence limits are in brackets. It is filed as functional. Put shortly: as §2
The subject of test [7] is Mus musculus. The test is described as follows: Compound administered subcutaneously was evaluated for opioid antagonist activity versus morphine by tail flick antagonism test in mice. It is filed as functional. Put shortly: as §2
Test [8] relates to Mus musculus. In words: Antinociceptive activity was determined by tail flick test in mice after subcutaneous administration; I means inactive at 1,10 or 30.0 mg/kg. It is filed as functional, organism-based. Also on record: dose 30 mg/kg. Put shortly:
as §1

Test [9] deals with Mus musculus. In words: Antinociceptive activity was determined by hot plate test in mice after subcutaneous administration at 50 mg/kg. In kind it is functional. The gist of the method:
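Mouse hot-plate assay with subcutaneous dosing. Activity is reported as percent effect at a single 50 mg/kg dose.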

Test [10] relates to Mus musculus. The test is described as follows: Antinociceptive activity was determined by p-phenylquinone-writhing test in mice after subcutaneous administration; I means inactive at 1,10 or 30.0 mg/kg. In kind it is functional, organism-based. Also on record: dose 30 mg/kg. The gist of the method: as §1

Calls of active or inactive are those of the source. The rule behind the calls is not given here.

Chain of Mu-type opioid receptor (P33535 whole entry): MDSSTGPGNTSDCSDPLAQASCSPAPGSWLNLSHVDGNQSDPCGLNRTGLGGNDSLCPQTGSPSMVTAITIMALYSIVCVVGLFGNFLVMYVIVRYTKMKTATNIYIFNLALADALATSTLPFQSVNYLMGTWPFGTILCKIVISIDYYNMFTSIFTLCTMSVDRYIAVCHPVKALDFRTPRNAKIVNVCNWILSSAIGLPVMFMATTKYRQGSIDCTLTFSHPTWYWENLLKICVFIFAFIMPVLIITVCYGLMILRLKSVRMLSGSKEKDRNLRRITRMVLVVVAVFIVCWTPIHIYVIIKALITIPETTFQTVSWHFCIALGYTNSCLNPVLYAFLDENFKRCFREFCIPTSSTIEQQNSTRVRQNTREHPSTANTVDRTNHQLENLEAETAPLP

For `CC[C@]12CCC[C@H]1N(C)CC=C2c1cccc(O)c1`, the affinity on Mu-type opioid receptor corresponds to a Ki of 84 nM. Besides, in the test on Mus musculus [1], the 50% effective dose (ED50) was found to be 35.5 mg/kg. Besides, the ED50 result with Mus musculus [2] and in the test on Mus musculus [3] was “inactive” throughout. Also, in the test with Mus musculus [4], the AD50 worked out at 2.1 mg/kg.
On to `C=CCN1CC[C@]23c4c5ccc(O)c4O[C@H]2[C@@H](O)C=C[C@H]3[C@H]1C5.Cl` [NALORPHINE HYDROCHLORIDE], for which the 50% effect level in the test with Mus musculus [5] (ED50) was put at a dose of 0.6 mg/kg. The inhibition constant (Ki) at Mu-type opioid receptor is 2 nM. Also, in the test on Mus musculus [6], the AD50 amounted to 2.6 mg/kg. Also, in the test on Mus musculus [2], the ED50 entry was “inactive”.
As to `CN1CC=C(c2cccc(O)c2)[C@@]2(C)CCC[C@@H]12`, the AD50 in the test on Mus musculus [7] was determined as 1.7 mg/kg. In addition, the ED50 entry in the test on Mus musculus [8] and with Mus musculus [10] was “inactive” throughout. This compound yielded a Ki on Mu-type opioid receptor of 81 nM. In the test on Mus musculus [9], this compound yielded an Effect of 40%.

The Ki is the dissociation constant of the complex between target and ligand, obtained from inhibition or displacement. The low end stands for a stronger hold on the target, the high end for a looser hold on the target. The term ED50 denotes the midpoint of the dose-response relation.
